Results taken from ChEMBL document CHEMBL2396608, “Thiazolylaminomannosides as potent antiadhesives of type 1 piliated Escherichia coli isolated from Crohn's disease patients” (J Med Chem, 2013).
Activity calls are given as the source filed them. The calls are words filed in the database; no cut-off is given here.

Legend:
Escherichia coli [1] = assay: Antiadhesive activity against type-1 piliated adherent-invasive Escherichia coli LF82 assessed as inhibition of guinea pig erythrocyte hemagglutination relative to heptylmannoside; format: functional
How it was run: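 LF82 grown statically overnight in LB at 37 °C and washed three times in ice-cold PBS. Twofold compound dilutions, starting at 1 mM, made in 20 mM HEPES pH 7.4, 150 mM NaCl. Added 25 μL bacteria, then 50 μL guinea pig erythrocytes at 5%. Overnight on ice before read-out.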

[2] = target: Type 1 fimbrin D-mannose specific adhesin (Escherichia coli K-12) (UniProt P08191); assay: Binding affinity to Escherichia coli FimH assessed as decrease in RNaseB binding after 1 hr by competitive ELISA
Sequence of Type 1 fimbrin D-mannose specific adhesin (Escherichia coli K-12) (P08191 whole entry): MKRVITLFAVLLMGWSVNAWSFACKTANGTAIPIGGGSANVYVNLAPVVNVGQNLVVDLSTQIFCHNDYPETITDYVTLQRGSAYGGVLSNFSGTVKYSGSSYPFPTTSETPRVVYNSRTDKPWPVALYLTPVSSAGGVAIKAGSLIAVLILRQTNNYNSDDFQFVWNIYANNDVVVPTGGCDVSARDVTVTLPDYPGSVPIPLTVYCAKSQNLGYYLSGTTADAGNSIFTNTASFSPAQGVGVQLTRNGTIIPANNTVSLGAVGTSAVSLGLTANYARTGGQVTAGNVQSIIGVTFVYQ
How it was run: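 Wells coated with RNaseB in bicarbonate buffer pH 9.6, overnight at 4 °C. Blocked with 3% BSA in PBST, 2 h at 37 °C. Inhibitors in PBST plus FimH at 0.07 μM, 1 h at room temperature. Detection used rabbit anti-FimH (1:2500, 1 h), then HRP anti-rabbit (1:5000, 1 h), then TMB for 2–5 min in the dark, stopped with 1N H₂SO₄. Absorbance read at 450 nm.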

Escherichia coli [3] = assay: Antiadhesive activity against type-1 piliated adherent-invasive Escherichia coli LF82 assessed as residual bacterial adhesion to human T84 cells overexpressing CEACAM6 at 0.1 uM incubated for 1 hr prior to infection measured after 3 hrs relative to control; format: functional
How it was run: (§1)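 T84 cells seeded at 1.5 × 10⁵ cells/well and grown 48 h at 37 °C under 5% CO₂. Washed monolayers pretreated 1 h with inhibitor at final 0.1, 1, 10 or 100 μM (α-D-mannose 100–50000 μM), then infected 3 h with LB-grown LF82 at MOI 10 with inhibitor present. Cells lysed in 1% Triton X-100; CFU counted on LB agar. Residual adhesion given as % of untreated (means SEM).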

Escherichia coli [4] = assay: Ratio of compound activity to D-mannose activity for prevention of Escherichia coli LF82 adhesion to colonic tissue isolated from FVB/N transgenic mouse expressing human CEACAM6; format: functional
Escherichia coli [5] = assay: Antiadhesive activity against type-1 piliated adherent-invasive Escherichia coli LF82 assessed as inhibition of bacterial adhesion to human T84 cells overexpressing CEACAM6 at 0.1 to 100 uM incubated for 1 hr prior to infection measured after 3 hrs relative to heptylmannoside; format: functional
Escherichia coli [6] = assay: Antiadhesive activity against type-1 piliated adherent-invasive Escherichia coli LF82 assessed as residual bacterial adhesion to human T84 cells overexpressing CEACAM6 at 1 uM incubated for 1 hr prior to infection measured after 3 hrs relative to control; format: functional; how it was run: as §1
Escherichia coli [7] = assay: Antiadhesive activity against type-1 piliated adherent-invasive Escherichia coli LF82 assessed as inhibition of bacterial adhesion to human T84 cells overexpressing CEACAM6 incubated for 1 hr prior to infection measured after 3 hrs; format: functional, organism-based; how it was run: as §1
Escherichia coli [8] = assay: Antiadhesive activity against type-1 piliated adherent-invasive Escherichia coli LF82 assessed as inhibition of bacterial adhesion to colonic tissue isolated from FVB/N transgenic mouse expressing human CEACAM6 after 1 hr; format: functional, organism-based
How it was run: (§2)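 Colons from 10–12-week-old FVB/N CEABAC10 mice (human CEACAM6 transgenic; anesthetized, killed by cervical dislocation) split into four loops. Each loop was injected with 100 μL holding 2 × 10⁵ LF82 with or without inhibitor at 0.01, 0.1, 1 or 10 μmol, then held 1 h at 37 °C, 5% CO₂. Loops were opened, washed four times in PBS, homogenized and plated on LB agar with ampicillin 100 μg/mL and erythromycin 20 μg/mL. CFU normalized to untreated (100%); n = 5–8 mice, means SEM.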

Escherichia coli [9] = assay: Antiadhesive activity against type-1 piliated adherent-invasive Escherichia coli LF82 assessed as decrease in residual bacterial adhesion to colonic tissue isolated from FVB/N transgenic mouse expressing human CEACAM6 at 0.1 umol after 1 hr relative to control; format: functional; how it was run: as §2
Escherichia coli [10] = assay: Antiadhesive activity against type-1 piliated adherent-invasive Escherichia coli LF82 assessed as decrease in residual bacterial adhesion to colonic tissue isolated from FVB/N transgenic mouse expressing human CEACAM6 at 10 umol after 1 hr relative to control; format: functional; how it was run: as §2
Escherichia coli [11] = assay: Antiadhesive activity against type-1 piliated adherent-invasive Escherichia coli LF82 assessed as residual bacterial adhesion to human T84 cells overexpressing CEACAM6 at 1000 uM incubated for 1 hr prior to infection measured after 3 hrs relative to control; format: functional; how it was run: as §1
Escherichia coli [12] = assay: Antiadhesive activity against type-1 piliated adherent-invasive Escherichia coli LF82 assessed as residual bacterial adhesion to human T84 cells overexpressing CEACAM6 at 10 uM incubated for 1 hr prior to infection measured after 3 hrs relative to control; format: functional; how it was run: as §1
[13] = target: Type 1 fimbrin D-mannose specific adhesin (Escherichia coli K-12, UniProt P08191); assay: Binding affinity to Escherichia coli FimH assessed as dissociation constant by ITC analysis
Sequence of Type 1 fimbrin D-mannose specific adhesin (P08191 whole entry): as above

Activity [2] | Compound | fold change (FC) (Escherichia coli [1]) | further results
Dose-dependent effect | N#Cc1ccc(C(=O)c2cnc(N[C@H]3O[C@H](CO)[C@@H](O)[C@H](O)[C@@H]3O)s2)cc1 | 0.7 | –
Dose-dependent effect | O=C(c1cccs1)c1cnc(N[C@H]2O[C@H](CO)[C@@H](O)[C@H](O)[C@@H]2O)s1 | 0.1 | –
Dose-dependent effect | O=C(c1ccsc1)c1cnc(N[C@H]2O[C@H](CO)[C@@H](O)[C@H](O)[C@@H]2O)s1 | 0.3 | –
Dose-dependent effect | O=C(c1cnc(N[C@H]2O[C@H](CO)[C@@H](O)[C@H](O)[C@@H]2O)s1)C(F)(F)F | 1.7 | –
Dose-dependent effect | Cc1ccc(C(=O)c2cnc(N[C@H]3O[C@H](CO)[C@@H](O)[C@H](O)[C@@H]3O)s2)cc1 | 0.4 | –
Dose-dependent effect | O=C(c1ccc2ccccc2c1)c1cnc(N[C@H]2O[C@H](CO)[C@@H](O)[C@H](O)[C@@H]2O)s1 | 2.3 | –
Dose-dependent effect | O=C(c1ccc([N+](=O)[O-])cc1)c1cnc(N[C@H]2O[C@H](CO)[C@@H](O)[C@H](O)[C@@H]2O)s1 | 0.7 | –
Dose-dependent effect | O=C(c1ccccc1)c1cnc(N[C@H]2O[C@H](CO)[C@@H](O)[C@H](O)[C@@H]2O)s1 | 0.4 | –

More lines, now with the values behind:

Compound | Activity [2] | fold change (FC) (Escherichia coli [1]) | further results
CC(C)(C)C(=O)c1cnc(N[C@H]2O[C@H](CO)[C@@H](O)[C@H](O)[C@@H]2O)s1 | Dose-dependent effect | 0.9 | –
Cc1nc(-c2cnccn2)sc1C(=O)c1cnc(N[C@H]2O[C@H](CO)[C@@H](O)[C@H](O)[C@@H]2O)s1 | Dose-dependent effect | 0.2 | Activity (Escherichia coli [3]): 57.6%; Ratio (Escherichia coli [4]): 10; fold change (FC) (Escherichia coli [5]): 0.01; Activity (Escherichia coli [6]): 14%; inhibition (Escherichia coli [7]): Dose-dependent effect; inhibition (Escherichia coli [8]): Dose-dependent effect; Activity (Escherichia coli [9]): 65%
OC[C@H]1O[C@H](O)[C@@H](O)[C@@H](O)[C@@H]1O | – | – | Activity (Escherichia coli [10]): 41%; inhibition (Escherichia coli [7]): Dose-dependent effect; Activity (Escherichia coli [11]): 51.6%; inhibition (Escherichia coli [8]): Dose-dependent effect
O=C(c1cnc(N[C@H]2O[C@H](CO)[C@@H](O)[C@H](O)[C@@H]2O)s1)C12CC3CC(CC(C3)C1)C2 | Dose-dependent effect | 0.3 | –
CCCCCCCO[C@H]1O[C@H](CO)[C@@H](O)[C@H](O)[C@@H]1O | – | – | Activity (Escherichia coli [6]): inactive; inhibition (Escherichia coli [7]): Dose-dependent effect; Activity (Escherichia coli [12]): 52.4%; Kd [13]: 7 nM
CC(=O)c1cnc(N[C@H]2O[C@H](CO)[C@@H](O)[C@H](O)[C@@H]2O)s1 | Dose-dependent effect | 1.4 | inhibition (Escherichia coli [7]): Dose-dependent effect
